Measurements: ChEMBL document CHEMBL1157638, “Fluorescent epigenetic small molecule induces expression of the tumor suppressor ras-association domain family 1A and inhibits human prostate xenograft” (J Med Chem, 2010)
The source made the active and inactive calls. The calls are words filed in the database; no cut-off is given here.

Experiments:
PC-3 [1] = assay: Growth inhibition of human PC3 cells after 24 hrs by trypan blue exclusion method; type: functional; settings: PC-3, 24 h
Method in brief: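 PC-3 cells grown in phenol red-free IMEM with 10% FBS, 2 mM glutamine and penicillin/streptomycin at 37 °C, 5% CO2. Seeded in triplicate at 1.5 × 10⁴ cells/well. After 24 h, treated with DMSO vehicle or 1, 5, 15, 30 or 60 μM compound for 24 h. Cells trypsinized, stained with 0.4% trypan blue, and live and dead cells counted by hemocytometer. Mean ± SEM of three independent observations.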

PC-3 [2] = assay: Decrease in DNA synthesis in human PC3 cells at 5 uM after 24 hrs by BrdU incorporation assay; type: functional, cell-based
Method in brief: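 PC-3 cells were seeded at 2 × 10⁴ cells/well and exposed to 5 μM compound or DMSO for 24 h. BrdU incorporation was read by chemiluminescent cell proliferation ELISA on a luminometer. Background without anti-BrdU-peroxidase was subtracted and values were normalized to untreated control. Values are mean ± SEM.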

[3] = molecular target: DNA (cytosine-5)-methyltransferase 1 (Homo sapiens) (UniProt P26358); assay: Inhibition of DNA methyltransferase activity in human PC3 cells at 15 uM after 3 days; type: cell-based; settings: PC-3
DNA (cytosine-5)-methyltransferase 1 (Homo sapiens), sequence (P26358 whole entry): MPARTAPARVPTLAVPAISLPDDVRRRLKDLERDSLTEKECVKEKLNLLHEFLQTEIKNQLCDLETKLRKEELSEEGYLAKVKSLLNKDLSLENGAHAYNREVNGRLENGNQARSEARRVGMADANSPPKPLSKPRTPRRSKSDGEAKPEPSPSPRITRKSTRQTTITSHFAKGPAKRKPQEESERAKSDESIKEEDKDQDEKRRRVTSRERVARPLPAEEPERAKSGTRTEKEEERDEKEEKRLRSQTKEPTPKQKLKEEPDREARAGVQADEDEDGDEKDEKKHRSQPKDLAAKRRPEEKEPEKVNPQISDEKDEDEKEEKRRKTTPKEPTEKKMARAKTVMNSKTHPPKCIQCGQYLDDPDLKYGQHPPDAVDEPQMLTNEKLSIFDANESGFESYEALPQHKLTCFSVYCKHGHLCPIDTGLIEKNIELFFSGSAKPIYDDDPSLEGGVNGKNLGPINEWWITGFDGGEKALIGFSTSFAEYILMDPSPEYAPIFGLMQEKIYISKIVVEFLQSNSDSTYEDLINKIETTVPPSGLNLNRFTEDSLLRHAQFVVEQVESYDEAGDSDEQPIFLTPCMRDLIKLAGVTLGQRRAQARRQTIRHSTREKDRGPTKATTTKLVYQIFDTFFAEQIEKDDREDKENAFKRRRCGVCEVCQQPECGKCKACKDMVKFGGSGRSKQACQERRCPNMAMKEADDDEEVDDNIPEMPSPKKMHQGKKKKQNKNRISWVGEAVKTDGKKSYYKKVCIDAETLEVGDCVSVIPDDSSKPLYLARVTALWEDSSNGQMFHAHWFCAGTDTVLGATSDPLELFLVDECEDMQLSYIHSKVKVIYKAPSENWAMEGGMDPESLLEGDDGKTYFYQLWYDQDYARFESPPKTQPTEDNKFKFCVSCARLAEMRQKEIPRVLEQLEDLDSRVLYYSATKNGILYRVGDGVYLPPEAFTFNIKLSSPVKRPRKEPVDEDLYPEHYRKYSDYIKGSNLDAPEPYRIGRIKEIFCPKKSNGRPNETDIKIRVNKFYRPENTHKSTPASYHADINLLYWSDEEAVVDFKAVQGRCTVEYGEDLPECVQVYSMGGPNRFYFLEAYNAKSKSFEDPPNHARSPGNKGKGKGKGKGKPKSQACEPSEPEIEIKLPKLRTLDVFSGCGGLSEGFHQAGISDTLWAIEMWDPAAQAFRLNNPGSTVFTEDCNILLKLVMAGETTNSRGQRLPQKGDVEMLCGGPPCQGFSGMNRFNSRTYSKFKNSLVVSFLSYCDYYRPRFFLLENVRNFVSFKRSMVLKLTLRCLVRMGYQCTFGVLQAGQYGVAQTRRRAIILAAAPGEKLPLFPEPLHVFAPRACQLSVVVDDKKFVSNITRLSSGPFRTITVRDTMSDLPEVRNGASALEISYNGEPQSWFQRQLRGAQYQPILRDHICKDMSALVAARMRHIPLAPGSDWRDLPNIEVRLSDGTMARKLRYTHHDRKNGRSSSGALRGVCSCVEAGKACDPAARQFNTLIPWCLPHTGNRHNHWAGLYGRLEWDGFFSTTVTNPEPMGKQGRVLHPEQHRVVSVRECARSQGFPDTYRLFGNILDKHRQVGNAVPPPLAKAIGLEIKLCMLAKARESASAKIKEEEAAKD
Method in brief: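 PC-3 cells in complete growth medium treated 3 days with compound, then harvested. Nuclear extracts prepared by kit protocol, and DNMT activity measured with a commercial DNMT activity kit against untreated cells. Mean of three independent experiments ± SEM.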

PC-3 [4] = assay: Increase in RASSF1A gene expression in human PC3 cells at 15 uM after 3 days hrs by RT-PCR; type: functional
Method in brief: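 PC-3 cells incubated 3 days with compound, then RNA extracted with TRIzol. 500 ng total RNA reverse-transcribed with random hexamers. RASSF1A amplified with previously described primers and conditions. Products run on 1.5% agarose and stained with ethidium bromide. Bands quantified by densitometry against untreated cells, with RASSF1A re-expression from the reference alkaloid set to 100%.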

PC-3 [5] = assay: […] in RASSF1A gene expression in human PC3 cells at 15 uM after 3 days hrs by RT-PCR; type: functional, cell-based

Row | GI50 (PC-3 [1]) [µM] | Activity [3] | SMILES | Activity (PC-3 [2]) | Activity (PC-3 [4]) | Activity (PC-3 [5])
1 | 15.3 | Active | COc1ccc2c(c1)[nH]c1cc(O)c(C)cc12 | Active |  | 
2 | 18.7 | Active | COc1ccc2c(c1)[nH]c1c(C)c(O)ccc12 |  |  | 
3 | 48.9 |  | COc1ccc2c(c1)[nH]c1cc(OCc3ccccc3)c(C)cc12 |  | inactive | inactive
4 | 22.9 |  | COc1ccc2c(c1)[nH]c1cc(OS(=O)(=O)c3cccc4c(N(C)C)cccc34)c(C)cc12 |  | inactive | inactive
5 | 17.6 | Active | COc1ccc2c(c1)[nH]c1c(C)c(OCc3ccccc3)ccc12 | Active | 50% | 
